SMILES strings stand for the structures. Values after ≈ are worked out from the molar mass of the structure shown. Some results are limits rather than exact numbers.

Data set [1] addresses Serine/threonine-protein kinase pim-1 (Homo sapiens) (UniProt P11309). The experiment in a line: Inhibition of human full length recombinant Pim1 assessed as residual activity at 1 uM using KKRNRTLTV as substrate incubated for 40 mins in presence of [gamma 33P]-ATP by radiometric scintillation counting assay relative to control. Summed up:
(§1)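 Commercial radiometric panel of 50 kinases. Each recombinant human kinase was tested at a single compound concentration of 1 μM. ATP was set within 15 μM of the apparent Km for ATP for each kinase. Residual activity is relative to control and is the mean of two independent experiments.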

Data set [2] addresses Tyrosine-protein kinase Lyn (Homo sapiens) (UniProt P07948). The experiment in a line: Inhibition of recombinant human Lyn assessed as residual activity at 1 uM using poly(Glu, Tyr) 4:1 as substrate after 40 mins in presence of [gamma-33ATP] by scintillation counting based radiometry assay relative to control. In a few lines:
as §1

Data set [3] deals with Inhibitor of nuclear factor kappa-B kinase subunit epsilon (Homo sapiens) (UniProt Q14164). The experiment in a line: Inhibition of human full length recombinant IKKepsilon assessed as residual activity at 1 uM using casein as substrate incubated for 40 mins in presence of [gamma 33P]-ATP by radiometric scintillation counting assay relative to control. Summed up: as §1
Chain of Inhibitor of nuclear factor kappa-B kinase subunit epsilon (Homo sapiens) (Q14164 whole entry): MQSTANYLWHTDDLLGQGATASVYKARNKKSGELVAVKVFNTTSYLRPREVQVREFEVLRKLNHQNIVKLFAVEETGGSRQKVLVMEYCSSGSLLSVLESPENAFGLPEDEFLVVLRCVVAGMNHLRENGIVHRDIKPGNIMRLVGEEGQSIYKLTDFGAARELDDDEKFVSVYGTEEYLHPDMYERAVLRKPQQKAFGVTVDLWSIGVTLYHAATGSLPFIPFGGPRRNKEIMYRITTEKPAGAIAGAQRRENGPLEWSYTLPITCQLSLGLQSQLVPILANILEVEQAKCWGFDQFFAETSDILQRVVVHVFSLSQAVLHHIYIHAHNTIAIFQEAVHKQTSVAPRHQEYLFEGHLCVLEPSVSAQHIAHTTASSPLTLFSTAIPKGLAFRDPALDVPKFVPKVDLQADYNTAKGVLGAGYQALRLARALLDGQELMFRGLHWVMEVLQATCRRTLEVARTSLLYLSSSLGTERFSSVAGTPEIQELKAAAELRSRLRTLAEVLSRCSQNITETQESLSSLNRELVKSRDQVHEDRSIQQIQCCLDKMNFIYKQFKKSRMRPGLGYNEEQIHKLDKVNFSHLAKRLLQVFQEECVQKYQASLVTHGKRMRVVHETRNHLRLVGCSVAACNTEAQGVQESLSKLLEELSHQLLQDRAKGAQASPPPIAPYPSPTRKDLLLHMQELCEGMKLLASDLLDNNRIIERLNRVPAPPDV
Data set [4] addresses Serine/threonine-protein kinase 4 (Homo sapiens) (UniProt Q13043). The experiment in a line: Inhibition of human full length recombinant MST1 assessed as residual activity at 1 uM using KKSRGDYMTMQIG as substrate incubated for 40 mins in presence of [gamma 33P]-ATP by radiometric scintillation counting assay relative to control. Summed up: as §1
Data set [5] in a line: Permeability across apical to basolateral side in human Caco-2 cells at pH 6.5 to 7.4 by HPLC-MS/MS analysis. It is filed as ADME, cell-based. The settings on record: Caco-2, pH 6.5, read-out: permeability. Summed up:
(§2)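 Commercial Caco-2 assay, apical-to-basolateral direction at pH 6.5/7.4. Permeability and percent recovery taken from HPLC-MS/MS peak area response. Propranolol, labetalol, colchicine and ranitidine run in parallel as references.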
(Caco-2 cells form a polarised layer with tight junctions and transporters.)

In data set [6] the target is Serine/threonine-protein kinase Nek2 (Homo sapiens) (UniProt P51955). Nature of the data set: Inhibition of human full length recombinant NEK2 assessed as residual activity at 1 uM using poly(Glu, Tyr) 4:1 as substrate incubated for 40 mins in presence of [gamma 33P]-ATP by radiometric scintillation counting assay relative to control. In a few lines: as §1
Chain of Serine/threonine-protein kinase Nek2 (Homo sapiens) (P51955 whole entry): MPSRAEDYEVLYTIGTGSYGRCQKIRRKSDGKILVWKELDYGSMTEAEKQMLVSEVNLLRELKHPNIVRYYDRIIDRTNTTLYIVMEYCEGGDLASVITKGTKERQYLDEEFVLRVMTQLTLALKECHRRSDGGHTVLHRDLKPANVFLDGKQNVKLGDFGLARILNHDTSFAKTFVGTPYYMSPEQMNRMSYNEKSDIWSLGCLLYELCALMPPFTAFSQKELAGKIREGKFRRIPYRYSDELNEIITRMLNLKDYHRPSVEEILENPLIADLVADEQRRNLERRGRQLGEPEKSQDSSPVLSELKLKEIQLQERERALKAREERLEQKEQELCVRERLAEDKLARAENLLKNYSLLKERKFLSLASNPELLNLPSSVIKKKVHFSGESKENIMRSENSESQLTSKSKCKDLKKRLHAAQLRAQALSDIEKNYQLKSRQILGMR
Data set [7] concerns the target Calcium/calmodulin-dependent protein kinase type 1G (Homo sapiens) (UniProt Q96NX5). The experiment in a line: Inhibition of recombinant full length human CaMK1gamma assessed as residual activity at 1 uM using KKLRRTLSFAEPG as substrate incubated for 40 mins in presence of [gamma-33ATP] by radiometric scintillation counting analysis relative to control. Summed up:
as §1

Data set [8] relates to RAF proto-oncogene serine/threonine-protein kinase (Homo sapiens), P04049 [Y340D,Y341D]. The experiment in a line: Inhibition of human c-Raf (Raf-1) Y340D/Y341D mutant (306 to end) as residual activity at 1 uM using inactive MEK1 as substrate incubated for 40 mins in presence of [gamma 33P]-ATP by radiometric scintillation counting assay relative to control. In a few lines: as §1

In data set [9] the target is Tyrosine-protein kinase SYK (Homo sapiens) (UniProt P43405). The experiment in a line: Inhibition of recombinant full-length human Syk at 1 uM assessed as residual activity at 1 uM using poly(Glu, Tyr) 4:1 as substrate measured after 40 mins in presence of [gamma33P]ATP by radiometric scintillation counting method relative to control. In a few lines: as §1
Data set [10] addresses Mitogen-activated protein kinase kinase kinase 5 (Homo sapiens) (UniProt Q99683). Nature of the data set: Inhibition of recombinant human ASK1 (649 to 946 residues) assessed as residual activity at 1 uM using myelin basic protein as substrate measured after 40 mins in presence of [gamma33P]ATP by radiometric scintillation counting method. Summed up:
as §1

The species entered for data set [11] is Homo sapiens. Nature of the data set: Inhibition of human full length recombinant CDK1/CyclinB assessed as residual activity at 1 uM using histone H1 as substrate incubated for 40 mins in presence of [gamma 33P]-ATP by radiometric scintillation counting assay relative to control. Summed up: as §1
Data set [12] is described as follows: Permeability across apical to basolateral side in human Caco-2 cells assessed as drug recovery at pH 6.5 to 7.4 by HPLC-MS/MS analysis. The settings on record: Caco-2, pH 6.5, read-out: Drug recovery. In kind it is ADME, cell-based. Summed up: as §2
Data set [13] addresses MAP kinase-activated protein kinase 2 (Homo sapiens) (UniProt P49137). The experiment in a line: Inhibition of recombinant human MAPKAPK2 (46 to end residues) assessed as residual activity at 1 uM using KKLNRTLSVA as substrate incubated for 40 mins in presence of [gamma-33P]-ATP by radiometric scintillation counting method relative to control. In a few lines:
as §1

The target in data set [14] is Glycogen synthase kinase-3 beta (Homo sapiens) (UniProt P49841). Nature of the data set: Inhibition of human GSK3beta (2 to end residues) assessed as residual activity using YRRAAVPPSPSLSRHSSPHQS(p) EDEEE as substrate at 1 uM incubated for 40 mins in presence of [gamma 33P]-ATP by radiometric scintillation counting assay relative to control. Summed up: as §1
Chain of Glycogen synthase kinase-3 beta (Homo sapiens) (P49841 whole entry, looked up): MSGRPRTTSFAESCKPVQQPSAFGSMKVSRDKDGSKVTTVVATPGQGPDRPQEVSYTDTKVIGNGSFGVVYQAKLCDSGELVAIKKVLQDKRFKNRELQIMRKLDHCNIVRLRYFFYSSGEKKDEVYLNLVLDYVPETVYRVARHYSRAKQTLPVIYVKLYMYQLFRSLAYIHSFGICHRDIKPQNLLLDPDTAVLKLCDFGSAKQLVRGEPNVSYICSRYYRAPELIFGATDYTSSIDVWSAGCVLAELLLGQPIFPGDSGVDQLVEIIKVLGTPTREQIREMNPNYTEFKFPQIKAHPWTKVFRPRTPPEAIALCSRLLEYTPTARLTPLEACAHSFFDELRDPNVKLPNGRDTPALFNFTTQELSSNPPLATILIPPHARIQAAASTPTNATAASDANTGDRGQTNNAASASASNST
In data set [15] the target is Epidermal growth factor receptor (Homo sapiens) (UniProt P00533). Nature of the data set: Inhibition of human recombinant EGFR (696 to end residues) assessed as residual activity at 1 uM using poly(Glu, Tyr) 4:1 as substrate incubated for 40 mins in presence of [gamma 33P]-ATP by radiometric scintillation counting assay relative to control. In a few lines: as §1
Chain of Epidermal growth factor receptor (Homo sapiens) (P00533 whole entry): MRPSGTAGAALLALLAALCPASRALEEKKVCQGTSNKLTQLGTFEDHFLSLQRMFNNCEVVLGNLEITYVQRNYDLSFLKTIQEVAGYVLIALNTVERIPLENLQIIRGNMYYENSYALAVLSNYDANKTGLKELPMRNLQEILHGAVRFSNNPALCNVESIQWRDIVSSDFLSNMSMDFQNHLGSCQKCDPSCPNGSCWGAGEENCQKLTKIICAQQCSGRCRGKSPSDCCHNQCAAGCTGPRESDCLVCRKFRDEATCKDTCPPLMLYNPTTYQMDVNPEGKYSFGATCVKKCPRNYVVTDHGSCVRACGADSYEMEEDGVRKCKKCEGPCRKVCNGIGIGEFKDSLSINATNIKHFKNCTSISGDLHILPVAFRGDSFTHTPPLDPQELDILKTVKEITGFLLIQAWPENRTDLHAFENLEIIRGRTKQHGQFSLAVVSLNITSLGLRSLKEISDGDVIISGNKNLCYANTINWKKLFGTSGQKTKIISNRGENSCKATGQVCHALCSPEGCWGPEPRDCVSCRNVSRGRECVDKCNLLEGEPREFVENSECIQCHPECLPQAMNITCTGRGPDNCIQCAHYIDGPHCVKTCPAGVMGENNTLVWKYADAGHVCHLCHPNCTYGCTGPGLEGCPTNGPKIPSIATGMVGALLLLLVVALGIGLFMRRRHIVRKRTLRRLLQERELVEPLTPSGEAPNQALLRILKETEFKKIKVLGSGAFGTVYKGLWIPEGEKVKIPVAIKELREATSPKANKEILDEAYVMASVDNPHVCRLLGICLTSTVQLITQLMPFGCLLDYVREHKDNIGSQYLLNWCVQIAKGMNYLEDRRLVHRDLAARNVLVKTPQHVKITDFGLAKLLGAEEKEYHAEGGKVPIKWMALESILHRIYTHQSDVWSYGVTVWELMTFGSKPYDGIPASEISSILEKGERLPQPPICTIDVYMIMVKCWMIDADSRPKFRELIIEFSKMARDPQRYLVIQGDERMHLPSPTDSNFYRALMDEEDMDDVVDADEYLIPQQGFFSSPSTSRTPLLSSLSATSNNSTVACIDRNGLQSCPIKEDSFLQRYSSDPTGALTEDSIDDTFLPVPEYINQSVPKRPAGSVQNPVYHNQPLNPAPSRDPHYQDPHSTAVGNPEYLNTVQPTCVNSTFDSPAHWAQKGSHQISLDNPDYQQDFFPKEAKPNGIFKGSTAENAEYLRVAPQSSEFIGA
Data set [16] deals with CDK6/cyclin D3 (Homo sapiens) (UniProt P30281+Q00534). The experiment in a line: Inhibition of human full length recombinant CDK6/CyclinD3 assessed as residual activity at 1 uM using histone H1 as substrate incubated for 40 mins in presence of [gamma 33P]-ATP by radiometric scintillation counting assay relative to control. It is filed as protein-complex assay. Summed up:
as §1

Data set [17] is filed under the species Homo sapiens. Nature of the data set: Inhibition of human full length recombinant CDK2/cyclinE assessed as residual activity at 1 uM using histone H1 as substrate incubated for 40 mins in presence of [gamma 33P]-ATP by radiometric scintillation counting assay relative to control. Summed up: as §1
The nature of data set [18]: Toxicity in wild-type Zebrafish embryos assessed as effect on normal eye development at 0.05 to 30 uM measured upto 120 hrs. The settings on record: in vivo, dose 0.05-30 µM. Further details: species or system Danio rerio. In a few lines: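 Wild-type embryos, 15 per group with intact chorions, dosed at 6 hpf with 0.05–30 μM final concentrations in E3, diluted from a DMSO stock. Survival checked every 24 h by heartbeat over 120 h, and phenotypes assessed visually. At least triplicate, 5 replicates at 30 μM.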

A short description of data set [19]: Solubility of the compound in E3 medium with DMSO incubated for 24 hrs by DAD-HPLC based shake flask method. In kind it is physicochemical. Summed up: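 Shake-flask solubility: saturated solution in E3-medium shaken 24 h at 25 °C, then HPLC-DAD at 280 nm. Concentration read by interpolation from a calibration series of 1–100 μM standards in acetonitrile, prepared from a 10 mM DMSO stock. Triplicate.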

Data set [20] deals with Serine/threonine-protein kinase mTOR (Homo sapiens) (UniProt P42345). The experiment in a line: Inhibition of human full length recombinant MTOR assessed as residual activity at 1 uM incubated for 40 mins in presence of [gamma 33P]-ATP by radiometric scintillation counting assay relative to control. In a few lines: as §1

Chain of MAP kinase-activated protein kinase 2 (Homo sapiens) (P49137 whole entry, looked up): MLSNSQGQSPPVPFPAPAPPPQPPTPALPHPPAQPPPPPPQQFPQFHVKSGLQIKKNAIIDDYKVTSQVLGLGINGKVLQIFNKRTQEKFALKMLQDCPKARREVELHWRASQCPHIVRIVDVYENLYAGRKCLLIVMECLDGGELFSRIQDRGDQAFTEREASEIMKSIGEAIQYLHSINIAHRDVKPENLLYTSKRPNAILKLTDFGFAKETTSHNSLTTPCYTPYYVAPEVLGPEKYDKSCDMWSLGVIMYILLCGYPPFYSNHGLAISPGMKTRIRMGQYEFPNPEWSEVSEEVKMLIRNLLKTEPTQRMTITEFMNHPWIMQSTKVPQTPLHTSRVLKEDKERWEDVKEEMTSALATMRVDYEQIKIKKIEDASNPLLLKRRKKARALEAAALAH
Chain of Tyrosine-protein kinase Lyn (Homo sapiens) (P07948 2-512 limits assumed): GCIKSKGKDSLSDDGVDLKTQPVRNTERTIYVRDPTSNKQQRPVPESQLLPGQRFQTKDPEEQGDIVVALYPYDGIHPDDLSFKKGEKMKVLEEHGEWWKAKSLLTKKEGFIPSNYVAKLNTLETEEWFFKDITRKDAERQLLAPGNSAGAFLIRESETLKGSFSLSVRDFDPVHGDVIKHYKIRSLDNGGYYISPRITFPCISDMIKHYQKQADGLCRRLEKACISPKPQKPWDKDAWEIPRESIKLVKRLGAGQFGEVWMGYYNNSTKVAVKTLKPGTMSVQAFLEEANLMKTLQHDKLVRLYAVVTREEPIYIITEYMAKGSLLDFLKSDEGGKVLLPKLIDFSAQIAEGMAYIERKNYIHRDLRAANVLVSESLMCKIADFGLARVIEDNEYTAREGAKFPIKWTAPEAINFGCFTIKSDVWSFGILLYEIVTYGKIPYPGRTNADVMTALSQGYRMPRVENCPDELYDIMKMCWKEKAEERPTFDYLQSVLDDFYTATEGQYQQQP
Chain of Calcium/calmodulin-dependent protein kinase type 1G (Homo sapiens) (Q96NX5 whole entry): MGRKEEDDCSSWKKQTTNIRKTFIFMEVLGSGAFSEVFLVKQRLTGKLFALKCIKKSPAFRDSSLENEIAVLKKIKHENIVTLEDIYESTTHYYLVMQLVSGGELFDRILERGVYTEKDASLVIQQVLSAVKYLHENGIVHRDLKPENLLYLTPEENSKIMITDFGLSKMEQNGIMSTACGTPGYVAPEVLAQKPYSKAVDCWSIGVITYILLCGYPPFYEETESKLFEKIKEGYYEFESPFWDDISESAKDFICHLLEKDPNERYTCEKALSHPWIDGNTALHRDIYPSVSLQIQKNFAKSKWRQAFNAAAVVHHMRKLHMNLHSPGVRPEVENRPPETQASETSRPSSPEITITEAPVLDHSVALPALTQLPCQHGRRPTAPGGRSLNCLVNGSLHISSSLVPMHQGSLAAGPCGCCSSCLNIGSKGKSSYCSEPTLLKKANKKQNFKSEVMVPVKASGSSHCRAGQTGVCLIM
Chain of Serine/threonine-protein kinase 4 (Homo sapiens) (Q13043 whole entry): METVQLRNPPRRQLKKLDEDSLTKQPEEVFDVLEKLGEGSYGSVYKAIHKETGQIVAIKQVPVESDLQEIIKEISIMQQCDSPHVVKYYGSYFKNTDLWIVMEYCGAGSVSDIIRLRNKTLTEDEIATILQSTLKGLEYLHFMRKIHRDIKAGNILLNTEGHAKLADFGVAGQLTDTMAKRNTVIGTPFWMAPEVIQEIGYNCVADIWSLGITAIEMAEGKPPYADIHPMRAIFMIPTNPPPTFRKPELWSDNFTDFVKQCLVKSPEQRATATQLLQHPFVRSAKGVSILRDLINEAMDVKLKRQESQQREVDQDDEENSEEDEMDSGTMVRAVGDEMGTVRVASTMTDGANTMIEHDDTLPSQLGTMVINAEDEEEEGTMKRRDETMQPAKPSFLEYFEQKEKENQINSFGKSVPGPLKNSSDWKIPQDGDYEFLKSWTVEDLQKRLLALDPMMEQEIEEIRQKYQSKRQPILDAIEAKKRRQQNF
Chain of Serine/threonine-protein kinase pim-1 (Homo sapiens) (P11309 whole entry, looked up): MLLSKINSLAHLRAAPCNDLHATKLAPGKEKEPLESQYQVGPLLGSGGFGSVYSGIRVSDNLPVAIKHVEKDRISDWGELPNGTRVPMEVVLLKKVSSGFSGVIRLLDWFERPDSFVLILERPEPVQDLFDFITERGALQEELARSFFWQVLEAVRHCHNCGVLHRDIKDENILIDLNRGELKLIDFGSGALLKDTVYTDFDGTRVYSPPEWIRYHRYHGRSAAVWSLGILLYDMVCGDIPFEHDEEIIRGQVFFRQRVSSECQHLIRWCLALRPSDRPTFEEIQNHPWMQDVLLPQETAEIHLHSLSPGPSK

The term solubility denotes the dissolved amount per volume that the medium holds. In the case of `O=S(=O)(N[C@@H](CO)Cc1c[nH]c2ccccc12)c1ccc(-c2ccnc3[nH]ccc23)cc1`, the Activity in [1], in [2], in data set [3], in data set [4], in data set [6] and in [7] was over 75% throughout. For the same compound, the Activity (in [8]; in data set [9]; in [10]; in the data set listed under Homo sapiens [11]; in [13]; in data set [14]) was over 75% in each case. Further, the Activity in data set [15] is over 75%; in data set [16] it was over 75%; in the data set filed under Homo sapiens [17], over 75%; in data set [18], “Non-Toxic”; in [20], over 75%. The Papp A→B in [5] amounted to 3.4 ×10⁻⁶ cm/s. The recovery in data set [12] came to 45%. This compound returned a solubility at 24 h in data set [19] of 13.9 µg/mL (≈ 31.1 µM).

These data come from ChEMBL document CHEMBL5154713, “Illuminating a Dark Kinase: Structure-Guided Design, Synthesis, and Evaluation of a Potent Nek1 Inhibitor and Its Effects on the Embryonic Zebrafish Pronephros” (J Med Chem, 2022).
